Test results from ChEMBL document CHEMBL1158464, “Structure-activity relationships and cancer-cell selective toxicity of novel inhibitors of glioma-associated oncogene homologue 1 (Gli1) mediated transcription” (J Med Chem, 2009).
Active and inactive are the calls of the source. The calls are words filed in the database; no cut-off is given here.

molecular target: T1, Zinc finger protein GLI1 (Homo sapiens) (UniProt P08151); experiment: Inhibition of exogenously transfected human Gli1-mediated transcriptional activity in mouse C3H10T1/2 cells at 20 uM after 24 hrs by luciferase reporter gene assay; format: cell-based; details: C3H 10T1/2
T1 sequence (whole entry): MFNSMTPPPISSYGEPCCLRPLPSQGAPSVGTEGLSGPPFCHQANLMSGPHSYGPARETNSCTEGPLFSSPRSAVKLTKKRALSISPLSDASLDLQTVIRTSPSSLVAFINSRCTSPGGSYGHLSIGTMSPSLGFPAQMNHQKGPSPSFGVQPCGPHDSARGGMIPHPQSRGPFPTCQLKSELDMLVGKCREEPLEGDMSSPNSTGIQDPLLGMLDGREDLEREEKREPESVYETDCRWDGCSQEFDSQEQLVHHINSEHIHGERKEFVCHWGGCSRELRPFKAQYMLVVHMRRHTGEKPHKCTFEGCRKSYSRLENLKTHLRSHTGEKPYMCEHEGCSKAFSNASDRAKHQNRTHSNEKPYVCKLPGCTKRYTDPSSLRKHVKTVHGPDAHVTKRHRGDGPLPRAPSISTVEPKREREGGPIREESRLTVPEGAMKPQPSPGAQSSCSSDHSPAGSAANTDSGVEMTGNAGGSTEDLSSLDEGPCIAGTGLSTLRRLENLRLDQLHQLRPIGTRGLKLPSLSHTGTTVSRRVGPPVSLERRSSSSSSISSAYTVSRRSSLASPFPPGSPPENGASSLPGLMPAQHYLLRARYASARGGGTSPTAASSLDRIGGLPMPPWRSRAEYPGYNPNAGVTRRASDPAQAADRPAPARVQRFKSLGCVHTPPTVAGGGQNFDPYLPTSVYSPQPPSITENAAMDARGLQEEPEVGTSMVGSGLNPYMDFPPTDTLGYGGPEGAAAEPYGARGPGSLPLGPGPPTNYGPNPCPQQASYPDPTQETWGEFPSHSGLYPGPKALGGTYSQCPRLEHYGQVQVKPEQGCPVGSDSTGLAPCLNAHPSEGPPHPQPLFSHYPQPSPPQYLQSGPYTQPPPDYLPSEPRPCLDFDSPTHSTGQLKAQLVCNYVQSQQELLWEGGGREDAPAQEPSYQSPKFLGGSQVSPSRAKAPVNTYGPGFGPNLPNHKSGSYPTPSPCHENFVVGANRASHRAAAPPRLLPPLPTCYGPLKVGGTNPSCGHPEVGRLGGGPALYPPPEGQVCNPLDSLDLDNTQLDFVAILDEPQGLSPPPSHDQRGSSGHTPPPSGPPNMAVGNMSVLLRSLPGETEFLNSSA
How it was run: (§1)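 They were replated 18 h later, given compound or DMSO 6 h after plating, and exposed for 24 h at 37 °C, 5% CO2. Lysate was read by dual luciferase as firefly/Renilla, triplicate, DMSO = 0%. IC50 came from curve fitting.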

Structure (SMILES) | inhibition
C[C@H](CNC(=O)c1ccc(O)cc1)c1cccc(C(=O)c2ccccc2)c1 | Active
COc1ccc(COC[C@@H](C)c2cccc(C(=O)c3ccccc3)c2)cc1 | inactive
C[C@H](C(=O)NCCc1ccccc1)c1cccc(C(=O)c2ccccc2)c1 | Active
COc1ccc(C(=O)NC[C@@H](C)c2cccc(C(=O)c3ccccc3)c2)cc1 | Active
C[C@H](CNC(=O)Nc1ccc(O)cc1)c1cccc(C(=O)c2ccccc2)c1 | Active
COCCN(CCc1ccc(O)cc1)C(=O)[C@@H](C)c1cccc(C(=O)c2ccccc2)c1 | Active

The next lines start with the values.

inhibition | Structure (SMILES)
Active | C[C@H](COC(=O)NCCc1ccc(O)cc1)c1cccc(C(=O)c2ccccc2)c1
Active | C[C@H](C(=O)NCCc1ccc(Cl)cc1)c1cccc(C(=O)c2ccccc2)c1
Active | COc1ccc2c(c1)c(CC(=O)NCCc1ccc(O)cc1)c(C)n2C(=O)c1ccc(Cl)cc1

molecular target: T1, Zinc finger protein GLI1 (Homo sapiens); experiment: Inhibition of exogenously transfected human Gli1-mediated transcriptional activity in mouse C3H10T1/2 cells at 40 uM after 24 hrs by luciferase reporter gene assay; format: cell-based; details: C3H 10T1/2; how it was run: as §1

Structure (SMILES) | inhibition
C[C@H](CNC(=O)c1ccc(O)cc1)c1cccc(C(=O)c2ccccc2)c1 | Active
COc1ccc(COC[C@@H](C)c2cccc(C(=O)c3ccccc3)c2)cc1 | inactive
C[C@H](C(=O)NCCc1ccccc1)c1cccc(C(=O)c2ccccc2)c1 | Active
COc1ccc(C(=O)NC[C@@H](C)c2cccc(C(=O)c3ccccc3)c2)cc1 | Active
C[C@H](CNC(=O)Nc1ccc(O)cc1)c1cccc(C(=O)c2ccccc2)c1 | Active
COCCN(CCc1ccc(O)cc1)C(=O)[C@@H](C)c1cccc(C(=O)c2ccccc2)c1 | Active

Now from value to compound:

inhibition | Structure (SMILES)
Active | C[C@H](COC(=O)NCCc1ccc(O)cc1)c1cccc(C(=O)c2ccccc2)c1
Active | C[C@H](C(=O)NCCc1ccc(Cl)cc1)c1cccc(C(=O)c2ccccc2)c1
Active | COc1ccc2c(c1)c(CC(=O)NCCc1ccc(O)cc1)c(C)n2C(=O)c1ccc(Cl)cc1

test system: SJRH30; experiment: Cytotoxicity against human Rh30 cells at 40 uM/well after 68 hrs by alamar blue assay; format: functional, cell-based; details: not given
How it was run: (§2)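 Cells plated in appropriate medium 24 h before compound. A 10 mM DMSO stock was diluted in EMEM to 160 µM (4×) and added in triplicate to a final 40 µM. Incubated 68 h at 37 °C, then Alamar Blue for 4 h at 37 °C. Fluorescence read at ex 510/em 590 nm. Viability taken relative to DMSO control wells.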

Structure (SMILES) | Activity
C[C@H](CNC(=O)c1ccc(O)cc1)c1cccc(C(=O)c2ccccc2)c1 | Active
COc1ccc(COC[C@@H](C)c2cccc(C(=O)c3ccccc3)c2)cc1 | Active
C[C@H](C(=O)NCCc1ccccc1)c1cccc(C(=O)c2ccccc2)c1 | Active
COc1ccc(C(=O)NC[C@@H](C)c2cccc(C(=O)c3ccccc3)c2)cc1 | Active
C[C@H](CNC(=O)Nc1ccc(O)cc1)c1cccc(C(=O)c2ccccc2)c1 | Active
C[C@H](COC(=O)NCCc1ccc(O)cc1)c1cccc(C(=O)c2ccccc2)c1 | Active
C[C@H](C(=O)NCCc1ccc(Cl)cc1)c1cccc(C(=O)c2ccccc2)c1 | Active
COc1ccc2c(c1)c(CC(=O)NCCc1ccc(O)cc1)c(C)n2C(=O)c1ccc(Cl)cc1 | Active
COCCN(CCc1ccc(O)cc1)C(=O)[C@@H](C)c1cccc(C(=O)c2ccccc2)c1 | Active

test system: MDA-MB-231; experiment: Cytotoxicity against human MDA-MB-231 cells at 40 uM/well after 68 hrs by alamar blue assay; format: functional, cell-based; details: not given; how it was run: as §2

Structure (SMILES) | Activity
C[C@H](CNC(=O)c1ccc(O)cc1)c1cccc(C(=O)c2ccccc2)c1 | Active
COc1ccc(COC[C@@H](C)c2cccc(C(=O)c3ccccc3)c2)cc1 | Active
C[C@H](C(=O)NCCc1ccccc1)c1cccc(C(=O)c2ccccc2)c1 | Active
COc1ccc(C(=O)NC[C@@H](C)c2cccc(C(=O)c3ccccc3)c2)cc1 | Active
C[C@H](CNC(=O)Nc1ccc(O)cc1)c1cccc(C(=O)c2ccccc2)c1 | Active
C[C@H](COC(=O)NCCc1ccc(O)cc1)c1cccc(C(=O)c2ccccc2)c1 | Active
C[C@H](C(=O)NCCc1ccc(Cl)cc1)c1cccc(C(=O)c2ccccc2)c1 | Active
COc1ccc2c(c1)c(CC(=O)NCCc1ccc(O)cc1)c(C)n2C(=O)c1ccc(Cl)cc1 | Active
COCCN(CCc1ccc(O)cc1)C(=O)[C@@H](C)c1cccc(C(=O)c2ccccc2)c1 | Active

test system: Daoy; experiment: Cytotoxicity against human DaOY cells at 40 uM/well after 68 hrs by alamar blue assay; format: functional, cell-based; details: not given; how it was run: as §2

Structure (SMILES) | Activity
C[C@H](CNC(=O)c1ccc(O)cc1)c1cccc(C(=O)c2ccccc2)c1 | Active
COc1ccc(COC[C@@H](C)c2cccc(C(=O)c3ccccc3)c2)cc1 | Active
C[C@H](C(=O)NCCc1ccccc1)c1cccc(C(=O)c2ccccc2)c1 | Active
COc1ccc(C(=O)NC[C@@H](C)c2cccc(C(=O)c3ccccc3)c2)cc1 | Active
C[C@H](CNC(=O)Nc1ccc(O)cc1)c1cccc(C(=O)c2ccccc2)c1 | Active
C[C@H](COC(=O)NCCc1ccc(O)cc1)c1cccc(C(=O)c2ccccc2)c1 | Active
C[C@H](C(=O)NCCc1ccc(Cl)cc1)c1cccc(C(=O)c2ccccc2)c1 | Active
COc1ccc2c(c1)c(CC(=O)NCCc1ccc(O)cc1)c(C)n2C(=O)c1ccc(Cl)cc1 | Active
COCCN(CCc1ccc(O)cc1)C(=O)[C@@H](C)c1cccc(C(=O)c2ccccc2)c1 | Active

test system: DU-145; experiment: Cytotoxicity against human DU145 cells at 40 uM/well after 68 hrs by alamar blue assay; format: functional, cell-based; details: not given; how it was run: as §2

Structure (SMILES) | Activity
C[C@H](CNC(=O)c1ccc(O)cc1)c1cccc(C(=O)c2ccccc2)c1 | Active
COc1ccc(COC[C@@H](C)c2cccc(C(=O)c3ccccc3)c2)cc1 | Active
C[C@H](C(=O)NCCc1ccccc1)c1cccc(C(=O)c2ccccc2)c1 | Active
COc1ccc(C(=O)NC[C@@H](C)c2cccc(C(=O)c3ccccc3)c2)cc1 | Active
C[C@H](CNC(=O)Nc1ccc(O)cc1)c1cccc(C(=O)c2ccccc2)c1 | Active
C[C@H](COC(=O)NCCc1ccc(O)cc1)c1cccc(C(=O)c2ccccc2)c1 | Active
C[C@H](C(=O)NCCc1ccc(Cl)cc1)c1cccc(C(=O)c2ccccc2)c1 | Active
COc1ccc2c(c1)c(CC(=O)NCCc1ccc(O)cc1)c(C)n2C(=O)c1ccc(Cl)cc1 | Active
COCCN(CCc1ccc(O)cc1)C(=O)[C@@H](C)c1cccc(C(=O)c2ccccc2)c1 | Active

test system: Raji; experiment: Cytotoxicity against human Raji cells at 40 uM/well after 68 hrs by alamar blue assay; format: functional, cell-based; details: not given; how it was run: as §2

Structure (SMILES) | Activity
C[C@H](CNC(=O)c1ccc(O)cc1)c1cccc(C(=O)c2ccccc2)c1 | Active
COc1ccc(COC[C@@H](C)c2cccc(C(=O)c3ccccc3)c2)cc1 | Active
C[C@H](C(=O)NCCc1ccccc1)c1cccc(C(=O)c2ccccc2)c1 | Active
COc1ccc(C(=O)NC[C@@H](C)c2cccc(C(=O)c3ccccc3)c2)cc1 | Active
C[C@H](CNC(=O)Nc1ccc(O)cc1)c1cccc(C(=O)c2ccccc2)c1 | Active
C[C@H](COC(=O)NCCc1ccc(O)cc1)c1cccc(C(=O)c2ccccc2)c1 | Active
C[C@H](C(=O)NCCc1ccc(Cl)cc1)c1cccc(C(=O)c2ccccc2)c1 | Active
COc1ccc2c(c1)c(CC(=O)NCCc1ccc(O)cc1)c(C)n2C(=O)c1ccc(Cl)cc1 | Active
COCCN(CCc1ccc(O)cc1)C(=O)[C@@H](C)c1cccc(C(=O)c2ccccc2)c1 | Active

test system: HepG2; experiment: Cytotoxicity against human HepG2 cells at 40 uM/well after 68 hrs by alamar blue assay; format: functional, cell-based; details: not given; how it was run: as §2

Structure (SMILES) | Activity
C[C@H](CNC(=O)c1ccc(O)cc1)c1cccc(C(=O)c2ccccc2)c1 | inactive
COc1ccc(COC[C@@H](C)c2cccc(C(=O)c3ccccc3)c2)cc1 | inactive
C[C@H](C(=O)NCCc1ccccc1)c1cccc(C(=O)c2ccccc2)c1 | inactive
COc1ccc(C(=O)NC[C@@H](C)c2cccc(C(=O)c3ccccc3)c2)cc1 | inactive
C[C@H](CNC(=O)Nc1ccc(O)cc1)c1cccc(C(=O)c2ccccc2)c1 | inactive
C[C@H](COC(=O)NCCc1ccc(O)cc1)c1cccc(C(=O)c2ccccc2)c1 | inactive
C[C@H](C(=O)NCCc1ccc(Cl)cc1)c1cccc(C(=O)c2ccccc2)c1 | inactive
COc1ccc2c(c1)c(CC(=O)NCCc1ccc(O)cc1)c(C)n2C(=O)c1ccc(Cl)cc1 | inactive
COCCN(CCc1ccc(O)cc1)C(=O)[C@@H](C)c1cccc(C(=O)c2ccccc2)c1 | inactive

test system: LN-229; experiment: Cytotoxicity against human LN229 cells at 40 uM/well after 68 hrs by alamar blue assay; format: functional, cell-based; details: not given; how it was run: as §2

Structure (SMILES) | Activity
C[C@H](CNC(=O)c1ccc(O)cc1)c1cccc(C(=O)c2ccccc2)c1 | inactive
COc1ccc(COC[C@@H](C)c2cccc(C(=O)c3ccccc3)c2)cc1 | inactive
C[C@H](C(=O)NCCc1ccccc1)c1cccc(C(=O)c2ccccc2)c1 | inactive
COc1ccc(C(=O)NC[C@@H](C)c2cccc(C(=O)c3ccccc3)c2)cc1 | inactive
C[C@H](CNC(=O)Nc1ccc(O)cc1)c1cccc(C(=O)c2ccccc2)c1 | inactive
C[C@H](COC(=O)NCCc1ccc(O)cc1)c1cccc(C(=O)c2ccccc2)c1 | inactive
C[C@H](C(=O)NCCc1ccc(Cl)cc1)c1cccc(C(=O)c2ccccc2)c1 | inactive
COc1ccc2c(c1)c(CC(=O)NCCc1ccc(O)cc1)c(C)n2C(=O)c1ccc(Cl)cc1 | inactive
COCCN(CCc1ccc(O)cc1)C(=O)[C@@H](C)c1cccc(C(=O)c2ccccc2)c1 | inactive

test system: BJ; experiment: Cytotoxicity against human TERT-immortalized human BJ cells at 40 uM/well after 68 hrs by alamar blue assay; format: cell-based; details: not given; how it was run: as §2

Structure (SMILES) | Activity
C[C@H](CNC(=O)c1ccc(O)cc1)c1cccc(C(=O)c2ccccc2)c1 | Non-toxic
COc1ccc(COC[C@@H](C)c2cccc(C(=O)c3ccccc3)c2)cc1 | Non-toxic
C[C@H](C(=O)NCCc1ccccc1)c1cccc(C(=O)c2ccccc2)c1 | Non-toxic
COc1ccc(C(=O)NC[C@@H](C)c2cccc(C(=O)c3ccccc3)c2)cc1 | Non-toxic
C[C@H](CNC(=O)Nc1ccc(O)cc1)c1cccc(C(=O)c2ccccc2)c1 | Toxic
C[C@H](COC(=O)NCCc1ccc(O)cc1)c1cccc(C(=O)c2ccccc2)c1 | Non-toxic
C[C@H](C(=O)NCCc1ccc(Cl)cc1)c1cccc(C(=O)c2ccccc2)c1 | Non-toxic
COc1ccc2c(c1)c(CC(=O)NCCc1ccc(O)cc1)c(C)n2C(=O)c1ccc(Cl)cc1 | Non-toxic
COCCN(CCc1ccc(O)cc1)C(=O)[C@@H](C)c1cccc(C(=O)c2ccccc2)c1 | Non-toxic
